Hits are enriched below; roughly 11% of the tested compounds scored in any of these assays.
G6PDH counter – counter-screen for G6PDH assay hits: L. mesenteroides G6PDH inhibition; Purified L. mesenteroides G6PDH, diaphorase/resazurin coupled fluorescence, 45 min; inhibition, % at 5 µM; 200,000 tested, 0.12% active
Lmaj promast – inhibitors of Leishmania major promastigote growth; Leishmania major promastigotes, resazurin fluorescence viability; inhibition, % at 10 µM; 200,000 tested, 9% active; AID 1063;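 note: promastigotes grown with compound for 44 hours at 28 °C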
WT yeast gro inh – growth inhibition of WT yeast, mitochondrial fusion screen | 190,000 tested, 2.1% active | inhibition, % at 10 µM | mitochondrial fusion phenotypic screen, WT strain; in the data active = inhibition above about 58%; tested in S. cerevisiae
Diaphorase act – counter-screen for diaphorase-based assays: diaphorase activators and chemical reducers; Diaphorase/resazurin coupled assay, resorufin fluorescence, 16 min; hits give high values; 1 = vehicle wells, 0 = NADH-free wells; activation factor at 20 µM; 190,000 tested, 0.005% active; AID 1229;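 active = diaphorase activity raised at least twofold by the compound at 20 µM; inactive = activation factor below 2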
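Measured by – red resorufin fluorescence at 544/590 nm excitation/emission · Test system – Clostridium kluyveri diaphorase, purified enzyme · Incubation – reaction time 16 min, room temperature · Buffer or medium – 50 mM HEPES pH 7.4 with 4.542 mM MgCl2, 0.005% Tween 20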
Diaph inh CS – inhibits diaphorase or chemically oxidizes, flagging diaphorase assay artifacts. diaphorase resazurin-to-resorufin fluorescence, NADH, 16 min; bacterial (C. kluyveri) enzyme, not human. inhibition, % at 20 µM. 190,000 tested, 0.69% active. AID 1217;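 active = primary screen inhibition at 20 µM above a set limit, cut at about 50% in these data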
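System: Bacterial diaphorase enzyme (C. kluyveri) | Incubation: 16-min room-temperature incubation before reading | Benchmarks: No-NADH positive control and DMSO neutral control | Measured by: Resorufin fluorescence 544/590 nm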
Hits are given with their value; - = inactive; . = no result shown. Cut-off read from the data, not from the text of the source, unless noted: active = inhibition above about 50%; inactive = the rest.

SMILES	G6PDH counter	Lmaj promast	WT yeast gro inh	Diaphorase act	Diaph inh CS
O=C(COC(=O)c1ccc2c(c1)C(=O)N(c1cccc3ncccc13)C2=O)c1ccc(Cl)cc1	-	-	-	-	-
COc1cc(NC(c2ccccc2)c2ccccc2)cc(OC)c1OC	-	96	-	-	77
CCNc1ccc(Br)cc(C(=O)/C=C/c2ccccc2Cl)c1=O	.	99	.	.	.
COc1ccccc1CNC(=O)CSc1cc(=O)n(C)c2ccccc12	-	-	-	-	-
c1ccc2[nH]c(NCCCN3CCOCC3)nc2c1	-	-	-	-	-
CSc1nnc(-c2ccccc2Cl)n1N	-	-	-	-	-
CCOC(=O)c1nc(S(C)(=O)=O)ncc1Cl	-	-	-	-	-
Cc1ccc(C)c2[nH]c(=O)c(C(c3nnnn3C(C)(C)C)N3CC=C(c4ccc(F)cc4)CC3)cc12 (stereo not drawn)	-	96.6	-	-	-
Cc1ccc(SCCNC(=S)Nc2cc(C)ccc2C)cc1	-	-	75	-	-
O=C(NCc1ccncc1)C(=O)NCC(c1ccccc1)c1ccccc1	-	57.5	-	-	-
CN1CCN(CCCNC(=O)c2cc3c(-c4ccc(Cl)cc4)nn(C)c3s2)CC1	-	100	-	-	-
CS(=O)(=O)N1CCN(Cc2ccc(C(F)(F)F)cc2)CC1	-	-	-	-	-
COC(=O)c1ccc(CSc2nc3ccccc3c(=O)n2-c2ccc(OC)c(OC)c2)o1	-	97	-	-	-
O=C(Nc1ccc(OCC(=O)N2CCC(Cc3ccccc3)CC2)cc1)c1ccco1	-	50.9	-	-	-
COc1cc(C2Nc3c(F)cccc3C3C=CCC32)cc(Br)c1OC (stereo not drawn)	-	-	-	-	-
CCN(CC)CCOc1ccc2c(c1)C(=NO)c1cc(OCCN(CC)CC)ccc1-2	-	100	-	-	-
COc1ccc(NC(=O)c2cccnc2Nc2ccc(OC)cc2)cc1	-	76	-	-	-
Cc1nn(-c2ccccc2)c(C)c1[N+](=O)[O-]	-	-	-	-	-
CCc1ccc(NC(=O)C2(c3ccccc3)CC2(Cl)Cl)cc1 (stereo not drawn)	-	95.7	-	-	-
COc1ccc(N2CCN(C(=O)CSc3ccccc3N)CC2)cc1	-	63	-	-	-
C=CCNC(=S)NNC(=O)c1ccccc1OCC	-	-	-	-	-
COC(=O)c1ccc(C(=O)Nc2cc(Cl)ccc2Cl)cc1NC(=O)c1ccc(N(C)C)cc1	-	-	-	-	-
CCOc1ccc(OCCCCn2ccnc2)cc1	-	-	-	-	-
CCOC(=O)C1CCN(Cc2cnc(Oc3ccc(OC)cc3)s2)CC1	-	93.2	-	-	-
COc1cc(OC)c(NC(=O)CCc2nc(-c3cccs3)no2)cc1Cl	-	-	-	-	-
SMILES	G6PDH counter	Lmaj promast	WT yeast gro inh	Diaphorase act	Diaph inh CS
CC(C)(C)C(=O)Nc1nnc(CC(=O)NCc2ccccc2)s1	-	-	-	-	-
Cc1snc(SCC(=O)c2ccc(Cl)cc2)c1C#N	-	99.4	-	-	-
Cc1cccc(NC(=O)NCCc2c[nH]c3ccccc23)c1	-	89	-	-	-
CCC(C)c1ccc(NC(=S)NN2CCOCC2)cc1 (stereo not drawn)	-	-	-	-	-
Cc1ccc(CN2CCN(Cc3ccc4cc(F)ccc4n3)CC2CCO)o1 (stereo not drawn)	-	80	-	-	-
CN1/C(=C/C(=O)c2nc(S(C)(=O)=O)ncc2Cl)C(C)(C)c2ccccc21	-	83	-	-	-
Cc1ccc(Cl)cc1N1CCN(Cc2nnnn2Cc2ccco2)CC1	-	-	-	-	-
Cc1ccc(-c2nc(NCc3cccnc3)c3ccccc3n2)cc1	-	82.7	-	-	-
Cc1ccc2cc(CN(CCN(C)C)C(=S)Nc3ccccc3)c(=O)[nH]c2c1C	-	-	-	-	-
O=C(/C=C/c1ccc(Cl)cc1Cl)NCCSCc1ccccc1	-	-	58.5	-	-
COc1ccc2ccccc2c1CNCCCN1CCOCC1	-	-	-	-	-
COc1ccc(C2CC(c3cccs3)=NN2C(=S)Nc2ccccc2)cc1OC (stereo not drawn)	-	71	-	-	-
CC(C)N(C(=O)c1ccc2nc3c4ccccc4c4ccccc4c3nc2c1)C(C)C	.	-	.	.	.
CC(C)(C)c1ccccc1OCCCCCNCCO	-	93	-	-	-
Cc1cc(C)cc(NC(=O)C(NCCN2CCOCC2)c2ccccc2)c1 (stereo not drawn)	-	-	-	-	-
CN=C1c2cc3cc(OC)ccc3n2CCN1Cc1ccccc1	-	-	-	-	-
CCCNC(=O)c1ccccc1NC(=O)CN(c1ccccc1)S(=O)(=O)N(C)C	-	-	-	-	-
COc1ccc(C(=O)NC(=S)NCCO)cc1Br	-	-	-	-	-
CCS(=O)(=O)Nc1ccc(-c2cc(-c3ccccc3)c3cc(C)ccc3n2)cc1	-	-	90	-	-
O=C(NCCc1ccccn1)c1cc(-c2ccccc2Cl)nc2ccccc12	-	-	-	-	-
CCS(=O)(=O)c1ccc2oc(SCC(=O)NC(C)C3CC4CCC3C4)nc2c1 (stereo not drawn)	-	-	-	-	-
Cc1nc2ncc(Br)cc2[nH]1	-	-	-	-	-
O=C(Nc1ccc(S(=O)(=O)Nc2ccc(F)cc2)cc1)c1ccc(CN2CCOCC2)cc1	-	98.5	-	-	-
CCCNC(=S)N1CCC(NC(=O)Nc2ccc(C)cc2)CC1	-	-	-	-	-
CCN(CC)c1nc(-c2ccccn2)nc(-c2ccccc2)c1C#N	-	71	80	-	-
SMILES	G6PDH counter	Lmaj promast	WT yeast gro inh	Diaphorase act	Diaph inh CS
O=C(c1nc2ncccn2n1)N1CCN(c2ccc(F)cc2)CC1	-	-	-	-	-
CN(C)c1ccc(C(CNC(=O)c2ccc(C#N)cc2)c2c[nH]c3ccccc23)cc1 (stereo not drawn)	-	-	-	-	-
COc1ccc(NC(=O)c2cc3c(=O)n4ccccc4nc3n2C)cc1OC	-	-	-	-	-
O=C(CCc1ccc(S(=O)(=O)N2CCOCC2)cc1)N1CCN(Cc2ccc3c(c2)OCO3)CC1	-	-	-	-	-
CC(=O)Nc1ccc(OS(=O)(=O)c2c(C)cc(C)cc2C)cc1	-	80	-	-	-
Cc1cc(Br)ccc1NCc1ccccn1	-	-	-	-	-
